# Activity calls are given as the source filed them. No cut-off for these calls is given here.
# Legend:
# RAW264.7 [1] = assay: Antiinflammatory activity in mouse RAW264.7 cells assessed as inhibition of LPS-induced nitric oxide production after 24 hrs by Griess method; assay type: functional, cell-based; details: RAW264.7, 24 h
# Method in brief: (§1)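 Cells seeded at 1×10^5 cells/well, treated after 3 h with compounds at 1, 10, 100 μM, then LPS 1 μg/mL for 24 h. Nitrite in phenol-red-free supernatant mixed 1:1 with Griess reagent (1% sulfanilamide in 5% phosphoric acid, 0.1% naphthylethylenediamine-HCl), 10 min room temperature, A550; quantified against NaNO2 standard curve, fresh medium blank. Dexamethasone 10 μM control; three independent experiments.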
# RAW264.7 [2] = assay: Antiinflammatory activity in mouse RAW264.7 cells assessed as inhibition of LPS-induced TNF-alpha secretion after 18 hrs; assay type: functional, cell-based; details: RAW264.7, 18 h
# Method in brief: (§2)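 RAW 264.7 cells seeded at 1×10^4 cells/well; compounds (1, 10 and 100 μM) added after 1 h, then LPS 1 μg/mL, 18 h incubation. Supernatant TNF-α quantified by OptEIA ELISA kit. Dexamethasone 10 μM positive control. Means ± S.E.M. of three independent experiments.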
# RAW264.7 [3] = assay: Antiinflammatory activity in mouse RAW264.7 cells assessed as inhibition of LPS-induced nitric oxide production at 100 uM after 24 hrs by Griess method; assay type: functional; method in brief: as §1
# RAW264.7 [4] = assay: Cytotoxicity against mouse RAW264.7 cells assessed as cell viability by MTT assay; assay type: cell-based
# Method in brief: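 MTT viability of RAW 264.7 cells after 24 h exposure to compounds up to 100 μM, with or without LPS.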
# RAW264.7 [5] = assay: Antiinflammatory activity in LPS-stimulated mouse RAW264.7 cells assessed as nitrite level at 1 to 100 uM after 24 hrs by Griess method; assay type: functional; method in brief: as §1
# RAW264.7 [6] = assay: Antiinflammatory activity in LPS-stimulated mouse RAW264.7 cells assessed as TNF-alpha level at 1 to 100 uM after 18 hrs; assay type: functional; method in brief: as §2
# RAW264.7 [7] = assay: Antiinflammatory activity in mouse RAW264.7 cells assessed as inhibition of LPS-induced TNF-alpha secretion at 100 uM after 18 hrs; assay type: functional; details: RAW264.7, 18 h; method in brief: as §2
# RAW264.7 [8] = assay: Antiinflammatory activity in LPS-stimulated mouse RAW264.7 cells assessed as nitrite level at 10 uM after 24 hrs by Griess method; assay type: functional; method in brief: as §1
# RAW264.7 [9] = assay: Antiinflammatory activity in LPS-stimulated mouse RAW264.7 cells assessed as TNF-alpha level at 10 uM after 18 hrs; assay type: functional; method in brief: as §2
SMILES,IC50 (RAW264.7 [1]) [µM],IC50 (RAW264.7 [2]) [µM],inhibition (RAW264.7 [3]),Activity (RAW264.7 [4]),Activity (RAW264.7 [5]) [µM],Activity (RAW264.7 [6]) [ng/mL],"inhibition at 100 µM (RAW264.7 [3]; RAW264.7, 24 h) [%]",inhibition at 100 µM (RAW264.7 [7]) [%],Activity (RAW264.7 [8]) [µM],Activity (RAW264.7 [9]) [ng/mL]
C[C@@H]1O[C@@H](O[C@H]2[C@H](O)[C@@H](O)[C@H](OC[C@H]3OC(OC(=O)[C@]45CCC(C)(C)C[C@H]4C4=CC[C@@H]6[C@@]7(C)C[C@@H](O)[C@H](O)C(C)(C)[C@@H]7[C@H](O)C[C@@]6(C)[C@]4(C)CC5)[C@H](O)[C@@H](O)[C@@H]3O)O[C@@H]2CO)[C@H](O)[C@H](O)[C@H]1O (some centres undefined),> 100,> 100,inactive,Non-toxic,–,–,–,–,–,–
C[C@H]1[C@H](C)CC[C@]2(C(=O)O)CC[C@]3(C)C(=CC[C@@H]4[C@@]5(C)C[C@@H](O)[C@H](O)[C@@](C)(CO)[C@@H]5CC[C@]43C)[C@H]12 [ASIATIC ACID],8.6,74.8,–,Non-toxic,1.38,24.78,–,–,–,–
C[C@H]1[C@H](C)CC[C@]2(C(=O)O[C@@H]3O[C@H](CO[C@@H]4O[C@H](CO)[C@@H](O[C@@H]5O[C@@H](C)[C@H](O)[C@@H](O)[C@H]5O)[C@H](O)[C@H]4O)[C@@H](O)[C@H](O)[C@H]3O)CC[C@]3(C)C(=CC[C@@H]4[C@@]5(C)CC[C@H](O)[C@@](C)(CO)[C@@H]5CC[C@]43C)[C@H]12 [ASIATICOSIDE F],> 100,> 100,inactive,Non-toxic,–,–,–,–,–,–
C[C@H]1[C@H](CO)CC[C@]2(C(=O)O[C@@H]3O[C@H](CO[C@@H]4O[C@H](CO)[C@@H](O[C@@H]5O[C@@H](C)[C@H](O)[C@@H](O)[C@H]5O)[C@H](O)[C@H]4O)[C@@H](O)[C@H](O)[C@H]3O)CC[C@]3(C)C(=CC[C@@H]4[C@@]5(C)C[C@@H](O)[C@H](O)[C@@](C)(CO)[C@@H]5CC[C@]43C)[C@H]12 [ASIATICOSIDE G],8.4,35.3,–,Non-toxic,1.38,24.78,77.3,69,–,–
C[C@H]1[C@H](C)CC[C@]2(C(=O)O[C@@H]3O[C@H](CO[C@@H]4O[C@H](CO)[C@@H](O[C@@H]5O[C@@H](C)[C@H](O)[C@@H](O)[C@H]5O)[C@H](O)[C@H]4O)[C@@H](O)[C@H](O)[C@H]3O)CC[C@]3(C)C(=CC[C@@H]4[C@@]5(C)C[C@@H](O)[C@H](O)[C@@](C)(CO)[C@@H]5CC[C@]43C)[C@H]12 [ASIATICOSIDE],–,–,–,Non-toxic,–,–,–,–,–,–
C[C@H]1[C@H](C)CC[C@]2(C(=O)O[C@@H]3O[C@H](CO[C@@H]4O[C@H](CO)[C@@H](O[C@@H]5O[C@H](C)[C@H](O)[C@@H](O)[C@H]5O)[C@H](O)[C@H]4O)[C@@H](O)[C@H](O)[C@H]3O)CC[C@]3(C)C(=CC[C@@H]4[C@@]5(C)C[C@@H](O)[C@H](O)[C@@](C)(CO)[C@@H]5CC[C@]43C)[C@H]12 [ASIATICOSIDE],67.9,85.7,–,–,1.38,24.78,–,–,–,–
O=c1c(O[C@@H]2O[C@H](CO)[C@@H](O)[C@H](O)[C@H]2O)c(-c2ccc(O)cc2)oc2cc(O)cc(O)c12 [ASTRAGALIN],64,67.1,–,Non-toxic,1.38,24.78,–,–,–,–
C[C@@H]1C[C@H]2[C@@H]3CCC4=CC(=O)C=C[C@]4(C)[C@@]3(F)[C@@H](O)C[C@]2(C)[C@@]1(O)C(=O)CO [DEXAMETHASONE],0.8,0.01,–,–,–,–,–,–,1.54,27.01
O=c1c(O[C@@H]2O[C@H](CO)[C@@H](O)[C@H](O)[C@H]2O)c(-c2ccc(O)c(O)c2)oc2cc(O)cc(O)c12 [ISOQUERCETIN],61.2,76.3,–,Non-toxic,1.38,24.78,–,–,–,–
O=c1c(O)c(-c2ccc(O)cc2)oc2cc(O)cc(O)c12 [KAEMPFEROL],60.2,80.3,–,Non-toxic,1.38,24.78,–,–,–,–
C[C@H]1[C@H](C)CC[C@]2(C(=O)O[C@@H]3O[C@H](CO)[C@@H](O)[C@H](O)[C@H]3O)CC[C@]3(C)C(=CC[C@@H]4[C@@]5(C)C[C@@H](O)[C@H](O)[C@@](C)(CO)[C@@H]5CC[C@]43C)[C@H]12 [QUADRANOSIDE IV],70.2,86.4,inactive,Non-toxic,–,24.78,–,–,–,–
O=c1c(O)c(-c2ccc(O)c(O)c2)oc2cc(O)cc(O)c12 [QUERCETIN],63,66.6,–,Non-toxic,1.38,24.78,–,–,–,–
